From ChEMBL document CHEMBL4196066, “Design and synthesis of furyl/thineyl pyrroloquinolones based on natural alkaloid perlolyrine, lead to the discovery of potent and selective PDE5 inhibitors” (Eur J Med Chem, 2018)
One block for each molecule: values may come before it.

What was measured:
[1] = molecular target: T1, cGMP-specific 3',5'-cyclic phosphodiesterase (Homo sapiens, UniProt O76074); assay: Inhibition of N-terminal GST-tagged full length recombinant human PDE5A1 catalytic domain expressed in Baculovirus infected Sf9 insect cells using FAM-cGMP as substrate after 1 hr by fluorescence polarization assay
Homo sapiens [2] = species on record: Homo sapiens; assay: Selectivity ratio of IC50 for N-terminal GST-tagged full length recombinant human PDE1A to IC50 for N-terminal GST-tagged full length recombinant human PDE5A1 catalytic domain
Homo sapiens [3] = species on record: Homo sapiens; assay: Selectivity ratio of IC50 for N-terminal FLAG-tagged human PDE2A1 (2 to 941 residues) to IC50 for N-terminal GST-tagged full length recombinant human PDE5A1 catalytic domain
Homo sapiens [4] = species on record: Homo sapiens; assay: Selectivity ratio of IC50 for N-terminal GST-tagged recombinant human PDE3B (592 end residues) to IC50 for N-terminal GST-tagged full length recombinant human PDE5A1 catalytic domain
Homo sapiens [5] = species on record: Homo sapiens; assay: Selectivity ratio of IC50 for N-terminal GST-tagged full length recombinant human PDE4A1A to IC50 for N-terminal GST-tagged full length recombinant human PDE5A1 catalytic domain
Homo sapiens [6] = species on record: Homo sapiens; assay: Selectivity ratio of IC50 for N-terminal GST-tagged full length recombinant human PDE6C to IC50 for N-terminal GST-tagged full length recombinant human PDE5A1 catalytic domain
Thoracic aorta [7] = assay: Vasorelaxant activity in norepinephrine-pretreated New Zealand rabbit thoracic aorta assessed as increase in aortic relaxation at 10 uM measured after 15 mins relative to control; type: functional, Oryctolagus cuniculus; parameters: scale not given: the % may be the effect or the level left
How it was run: (§1)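 Thoracic aortic rings from New Zealand white rabbits were held in Krebs buffer at 2 g resting tension (0%) and equilibrated 2 h. Rings were contracted to maximum with 1 µM norepinephrine (100%). Compounds were added cumulatively at 15 min intervals, with tension recorded 15 min after each dose. Relaxation % = (max − recorded)/(max − 2 g) × 100; n = 1–2 rings.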

[8] = molecular target: Cone cGMP-specific 3',5'-cyclic phosphodiesterase subunit alpha' (Homo sapiens, UniProt P51160); assay: Inhibition of N-terminal GST-tagged full length recombinant human PDE6C expressed in Baculovirus infected Sf9 insect cells using […] as substrate after 1 hr by fluorescence polarization assay
Chain of Cone cGMP-specific 3',5'-cyclic phosphodiesterase subunit alpha' (P51160 whole entry): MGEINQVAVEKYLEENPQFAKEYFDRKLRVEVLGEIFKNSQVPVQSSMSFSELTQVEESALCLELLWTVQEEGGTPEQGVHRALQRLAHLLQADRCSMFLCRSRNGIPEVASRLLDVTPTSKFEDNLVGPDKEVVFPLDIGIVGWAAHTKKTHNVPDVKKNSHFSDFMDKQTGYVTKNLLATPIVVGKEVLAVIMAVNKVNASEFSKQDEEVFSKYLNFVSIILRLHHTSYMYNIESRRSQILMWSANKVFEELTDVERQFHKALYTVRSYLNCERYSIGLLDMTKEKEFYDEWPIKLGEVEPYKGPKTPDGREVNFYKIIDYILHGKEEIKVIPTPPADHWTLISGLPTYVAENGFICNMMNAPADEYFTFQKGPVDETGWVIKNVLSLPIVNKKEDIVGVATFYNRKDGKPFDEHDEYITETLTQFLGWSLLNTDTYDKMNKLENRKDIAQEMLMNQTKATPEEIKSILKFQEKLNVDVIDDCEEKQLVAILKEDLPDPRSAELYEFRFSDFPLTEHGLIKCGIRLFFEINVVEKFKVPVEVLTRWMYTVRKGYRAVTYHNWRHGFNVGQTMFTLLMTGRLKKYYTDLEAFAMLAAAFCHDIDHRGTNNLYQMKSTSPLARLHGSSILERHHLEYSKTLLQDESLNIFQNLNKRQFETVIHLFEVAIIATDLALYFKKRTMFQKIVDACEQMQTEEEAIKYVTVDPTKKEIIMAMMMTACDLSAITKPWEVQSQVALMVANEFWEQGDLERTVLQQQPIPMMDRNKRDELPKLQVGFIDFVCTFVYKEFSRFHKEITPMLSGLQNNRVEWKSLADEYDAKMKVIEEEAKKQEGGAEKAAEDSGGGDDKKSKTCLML

[9] = molecular target: Dual specificity calcium/calmodulin-dependent 3',5'-cyclic nucleotide phosphodiesterase 1A (Homo sapiens) (UniProt P54750); assay: Inhibition of N-terminal GST-tagged full length recombinant human PDE1A expressed in Baculovirus infected Sf9 insect cells at 12.5 uM using FAM-cAMP as substrate after 1 hr by fluorescence polarization assay relative to control
Chain of Dual specificity calcium/calmodulin-dependent 3',5'-cyclic nucleotide phosphodiesterase 1A (Homo sapiens) (P54750 whole entry, the tested form may be a part): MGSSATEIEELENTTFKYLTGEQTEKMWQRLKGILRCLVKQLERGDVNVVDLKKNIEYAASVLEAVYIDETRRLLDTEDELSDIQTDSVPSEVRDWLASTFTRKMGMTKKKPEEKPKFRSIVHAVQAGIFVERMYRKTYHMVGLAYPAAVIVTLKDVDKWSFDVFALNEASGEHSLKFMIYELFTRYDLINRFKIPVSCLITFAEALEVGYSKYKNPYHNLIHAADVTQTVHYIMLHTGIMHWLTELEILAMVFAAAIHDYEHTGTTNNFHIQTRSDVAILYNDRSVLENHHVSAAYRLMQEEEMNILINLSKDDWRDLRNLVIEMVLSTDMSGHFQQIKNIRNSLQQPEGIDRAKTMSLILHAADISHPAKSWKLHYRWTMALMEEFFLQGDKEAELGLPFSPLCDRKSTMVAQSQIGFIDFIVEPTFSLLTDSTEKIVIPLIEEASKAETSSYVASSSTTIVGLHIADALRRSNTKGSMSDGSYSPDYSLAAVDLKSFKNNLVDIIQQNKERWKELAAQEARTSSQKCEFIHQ

[10] = molecular target: cGMP-dependent 3',5'-cyclic phosphodiesterase (Homo sapiens) (UniProt O00408); assay: Inhibition of N-terminal FLAG-tagged human PDE2A1 (2 to 941 residues) expressed in Baculovirus infected Sf9 insect cells at 12.5 uM using FAM-cAMP as substrate after 1 hr by fluorescence polarization assay relative to control
Chain of cGMP-dependent 3',5'-cyclic phosphodiesterase (Homo sapiens) (O00408 whole entry, the tested form may be a part): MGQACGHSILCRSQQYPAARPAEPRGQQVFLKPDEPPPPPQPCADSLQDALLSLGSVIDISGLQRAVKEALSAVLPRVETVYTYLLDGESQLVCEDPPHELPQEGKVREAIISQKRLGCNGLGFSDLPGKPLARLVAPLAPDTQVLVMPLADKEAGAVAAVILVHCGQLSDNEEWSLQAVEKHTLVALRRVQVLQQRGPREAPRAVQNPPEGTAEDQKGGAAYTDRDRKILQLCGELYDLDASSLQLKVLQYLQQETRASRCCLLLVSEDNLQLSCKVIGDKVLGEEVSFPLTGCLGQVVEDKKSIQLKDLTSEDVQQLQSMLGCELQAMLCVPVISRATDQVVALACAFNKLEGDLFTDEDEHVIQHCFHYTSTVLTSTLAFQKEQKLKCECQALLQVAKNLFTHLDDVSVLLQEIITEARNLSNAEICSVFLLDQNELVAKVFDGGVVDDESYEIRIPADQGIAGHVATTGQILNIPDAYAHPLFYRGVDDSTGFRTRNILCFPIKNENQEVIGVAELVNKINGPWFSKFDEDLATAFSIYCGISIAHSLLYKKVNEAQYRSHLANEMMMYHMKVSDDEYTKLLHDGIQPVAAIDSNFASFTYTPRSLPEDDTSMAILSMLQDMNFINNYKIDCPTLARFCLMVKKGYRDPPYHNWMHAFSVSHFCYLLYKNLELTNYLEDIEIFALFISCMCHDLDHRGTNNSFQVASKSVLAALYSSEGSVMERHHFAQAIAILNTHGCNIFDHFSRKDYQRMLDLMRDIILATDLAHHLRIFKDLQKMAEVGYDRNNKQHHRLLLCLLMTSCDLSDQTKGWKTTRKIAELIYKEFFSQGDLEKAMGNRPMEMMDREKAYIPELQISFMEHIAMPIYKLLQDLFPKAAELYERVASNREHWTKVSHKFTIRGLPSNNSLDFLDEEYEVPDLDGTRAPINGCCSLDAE

[11] = molecular target: cGMP-inhibited 3',5'-cyclic phosphodiesterase 3B (Homo sapiens) (UniProt Q13370); assay: Inhibition of N-terminal GST-tagged recombinant human PDE3B (592 end residues) expressed in Baculovirus infected Sf9 insect cells at 12.5 uM using FAM-cAMP as substrate after 1 hr by fluorescence polarization assay relative to control
Chain of cGMP-inhibited 3',5'-cyclic phosphodiesterase 3B (Homo sapiens) (Q13370 whole entry, looked up): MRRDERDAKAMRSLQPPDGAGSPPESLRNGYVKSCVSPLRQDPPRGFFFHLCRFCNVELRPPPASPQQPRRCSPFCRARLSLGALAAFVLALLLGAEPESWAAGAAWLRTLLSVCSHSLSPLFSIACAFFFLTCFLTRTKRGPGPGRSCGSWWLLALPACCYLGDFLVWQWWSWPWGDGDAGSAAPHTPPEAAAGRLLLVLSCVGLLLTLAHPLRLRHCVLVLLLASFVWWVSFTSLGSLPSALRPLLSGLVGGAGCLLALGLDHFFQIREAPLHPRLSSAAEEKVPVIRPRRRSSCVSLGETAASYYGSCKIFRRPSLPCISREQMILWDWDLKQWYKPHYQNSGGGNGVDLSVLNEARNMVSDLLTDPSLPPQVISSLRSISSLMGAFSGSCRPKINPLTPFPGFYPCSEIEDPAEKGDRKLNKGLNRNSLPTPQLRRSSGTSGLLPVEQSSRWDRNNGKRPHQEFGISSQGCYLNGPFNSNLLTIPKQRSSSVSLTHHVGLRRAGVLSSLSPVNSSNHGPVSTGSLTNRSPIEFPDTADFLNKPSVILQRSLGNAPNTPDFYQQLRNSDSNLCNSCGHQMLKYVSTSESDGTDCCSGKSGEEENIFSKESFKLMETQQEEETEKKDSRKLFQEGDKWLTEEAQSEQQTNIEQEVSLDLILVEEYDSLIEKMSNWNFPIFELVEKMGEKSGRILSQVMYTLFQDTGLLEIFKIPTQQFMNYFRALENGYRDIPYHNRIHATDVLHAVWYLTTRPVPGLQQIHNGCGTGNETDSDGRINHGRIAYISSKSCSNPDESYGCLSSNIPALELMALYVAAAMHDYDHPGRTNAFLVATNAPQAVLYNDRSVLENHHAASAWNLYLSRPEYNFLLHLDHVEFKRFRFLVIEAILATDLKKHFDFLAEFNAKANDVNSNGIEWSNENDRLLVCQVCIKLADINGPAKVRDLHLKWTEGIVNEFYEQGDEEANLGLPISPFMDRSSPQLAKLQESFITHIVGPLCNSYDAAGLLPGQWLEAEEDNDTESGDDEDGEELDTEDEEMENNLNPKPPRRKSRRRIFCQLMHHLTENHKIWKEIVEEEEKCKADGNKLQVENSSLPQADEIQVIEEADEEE

[12] = molecular target: 3',5'-cyclic-AMP phosphodiesterase 4A (Homo sapiens) (UniProt P27815); assay: Inhibition of N-terminal GST-tagged full length recombinant human PDE4A1A expressed in Baculovirus infected Sf9 insect cells at 3 uM using FAM-cAMP as substrate after 1 hr by fluorescence polarization assay relative to control
Chain of 3',5'-cyclic-AMP phosphodiesterase 4A (Homo sapiens) (P27815 whole entry): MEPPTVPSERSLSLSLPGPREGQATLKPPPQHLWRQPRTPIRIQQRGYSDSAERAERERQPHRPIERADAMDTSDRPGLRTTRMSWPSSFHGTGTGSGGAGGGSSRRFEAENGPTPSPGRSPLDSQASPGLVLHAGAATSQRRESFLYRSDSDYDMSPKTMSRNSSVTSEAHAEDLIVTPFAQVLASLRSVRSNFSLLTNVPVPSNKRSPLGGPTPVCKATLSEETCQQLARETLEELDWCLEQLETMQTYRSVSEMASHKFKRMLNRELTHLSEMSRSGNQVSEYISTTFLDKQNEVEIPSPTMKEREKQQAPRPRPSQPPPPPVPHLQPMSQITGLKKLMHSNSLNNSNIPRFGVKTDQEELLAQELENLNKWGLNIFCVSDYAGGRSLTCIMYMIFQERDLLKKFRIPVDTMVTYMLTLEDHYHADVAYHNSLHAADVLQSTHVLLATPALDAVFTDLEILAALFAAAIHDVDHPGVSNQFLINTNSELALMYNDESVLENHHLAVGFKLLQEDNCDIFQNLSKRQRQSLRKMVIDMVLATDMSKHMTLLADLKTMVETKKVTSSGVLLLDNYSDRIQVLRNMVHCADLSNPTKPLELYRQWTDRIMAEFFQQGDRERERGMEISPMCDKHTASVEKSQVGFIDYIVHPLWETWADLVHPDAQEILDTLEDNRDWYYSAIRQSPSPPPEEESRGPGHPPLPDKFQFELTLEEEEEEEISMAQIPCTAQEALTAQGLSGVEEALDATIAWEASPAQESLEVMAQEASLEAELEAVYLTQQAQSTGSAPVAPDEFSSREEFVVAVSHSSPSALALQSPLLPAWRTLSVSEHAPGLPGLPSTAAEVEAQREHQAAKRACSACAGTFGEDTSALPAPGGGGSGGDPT

Thoracic aorta [13] = assay: Vasorelaxant activity in norepinephrine-pretreated New Zealand rabbit thoracic aorta assessed as increase in aortic relaxation at 1 uM measured after 15 mins relative to control; type: functional, Oryctolagus cuniculus; parameters: scale not given: the % may be the effect or the level left; how it was run: as §1
[14] = molecular target: Dual specificity calcium/calmodulin-dependent 3',5'-cyclic nucleotide phosphodiesterase 1A (Homo sapiens) (UniProt P54750); assay: Inhibition of N-terminal GST-tagged full length recombinant human PDE1A expressed in Baculovirus infected Sf9 insect cells at 6 uM using FAM-cAMP as substrate after 1 hr by fluorescence polarization assay relative to control
[15] = molecular target: cGMP-dependent 3',5'-cyclic phosphodiesterase (Homo sapiens) (UniProt O00408); assay: Inhibition of N-terminal FLAG-tagged human PDE2A1 (2 to 941 residues) expressed in Baculovirus infected Sf9 insect cells at 6 uM using FAM-cAMP as substrate after 1 hr by fluorescence polarization assay relative to control
[16] = molecular target: cGMP-inhibited 3',5'-cyclic phosphodiesterase 3B (Homo sapiens) (UniProt Q13370); assay: Inhibition of N-terminal GST-tagged recombinant human PDE3B (592 end residues) expressed in Baculovirus infected Sf9 insect cells at 6 uM using FAM-cAMP as substrate after 1 hr by fluorescence polarization assay relative to control
[17] = molecular target: 3',5'-cyclic-AMP phosphodiesterase 4A (Homo sapiens) (UniProt P27815); assay: Inhibition of N-terminal GST-tagged full length recombinant human PDE4A1A expressed in Baculovirus infected Sf9 insect cells at 1.5 uM using FAM-cAMP as substrate after 1 hr by fluorescence polarization assay relative to control
[18] = molecular target: T1, cGMP-specific 3',5'-cyclic phosphodiesterase; assay: Inhibition of PDE5 (unknown origin)
Oryctolagus cuniculus = assay: Vasorelaxant activity in iv dosed New Zealand rabbit assessed as induction of ICP change in response to electrically pelvic nerve stimulation administered as bolus dose; type: functional

Structure (SMILES): CCc1ccc([C@H]2c3[nH]c4ccccc4c(=O)c3CN2c2ncc(-c3ccccn3)cn2)o1
IC50 [1]: 0.97 nM
Ratio IC50 (Homo sapiens [2]): > 10000
Ratio IC50 (Homo sapiens [3]): > 10000
Ratio IC50 (Homo sapiens [4]): > 10000
Ratio IC50 (Homo sapiens [5]): > 2500
Ratio IC50 (Homo sapiens [6]): 3.9
Activity (Thoracic aorta [7]): 30%
IC50 [8]: 3.8 nM
inhibition [9]: 7.5%
inhibition [10]: 51%
inhibition [11]: 10%
inhibition [12]: 12%

Structure (SMILES): CCc1ccc(C2c3[nH]c4ccccc4c(=O)c3CN2c2ccccn2)s1 (stereo unspecified)
IC50 [1]: 2.85 nM

Structure (SMILES): CCc1ccc(C2c3[nH]c4ccccc4c(=O)c3CN2c2ncc(-c3cccnc3)cn2)s1 (stereo unspecified)
IC50 [1]: 0.67 nM

Structure (SMILES): CCCc1nn(C)c2c(=O)[nH]c(-c3cc(S(=O)(=O)N4CCN(C)CC4)ccc3OCC)nc12
ED50 (Oryctolagus cuniculus): 0.0143 mg/kg

Second part, led by results:

IC50 [1]: 0.6 nM
Structure (SMILES): CCc1ccc(C2c3[nH]c4ccccc4c(=O)c3CN2c2ncc(-c3ccncc3)cn2)s1 (stereo unspecified)

IC50 [1]: 6.45 nM
Structure (SMILES): CCc1ccc(C2c3[nH]c4ccccc4c(=O)c3CN2c2ncc(-c3ccc(OC)cc3)cn2)s1 (stereo unspecified)

IC50 [1]: 0.82 nM
Structure (SMILES): CCc1ccc(C2c3[nH]c4ccccc4c(=O)c3CN2c2ncc(-c3cccnc3F)cn2)s1 (stereo unspecified)

IC50 [1]: 0.6 nM
Ratio IC50 (Homo sapiens [2]): > 10000
Ratio IC50 (Homo sapiens [3]): > 10000
Ratio IC50 (Homo sapiens [4]): > 10000
Ratio IC50 (Homo sapiens [5]): > 2500
Ratio IC50 (Homo sapiens [6]): 8
IC50 [8]: 4.8 nM
inhibition [14]: 2.5%
inhibition [15]: 7%
inhibition [16]: 2.5%
inhibition [17]: 3%
Structure (SMILES): CCc1ccc(C2c3[nH]c4ccccc4c(=O)c3CN2c2ncc(-c3ccccn3)cn2)s1 (racemic)
Activity (Thoracic aorta [13]): >90%

IC50 [18]: 9300 nM
Structure (SMILES): OCc1ccc(-c2nccc3c2[nH]c2ccccc23)o1 [PERLOLYRIN]
